In brackets after ≈: the same amount, converted by molar mass.
Tests used:
Format in all cases: functional
[1] = test system: Escherichia coli; test: Antibacterial activity against Escherichia coli ATTC 25922 after 16 to 18 hrs by serial plate dilution method; conditions: ATCC25922
Outline: (§1)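 Serial dilutions were made in Mueller-Hinton broth in tubes, adjusted to […] with phosphate buffer, and inoculated with a standardized bacterial suspension. Tubes were incubated at 37 °C for 16–18 h. MIC was taken as the lowest concentration with no visible growth.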

[2] = test system: Escherichia coli; test: microbe, parasite or virus in culture; conditions: ATCC25922, read-out: IZ
[3] = test system: Klebsiella pneumoniae; test: Antibacterial activity against Klebsiella pneumoniae after 16 to 18 hrs by serial plate dilution method; outline: as §1
[4] = test system: Klebsiella pneumoniae; test: microbe, parasite or virus in culture; conditions: read-out: IZ
[5] = test system: Pseudomonas aeruginosa; test: Antibacterial activity against Pseudomonas aeruginosa ATTC 27853 after 16 to 18 hrs by serial plate dilution method; conditions: ATCC27853; outline: as §1
[6] = test system: Pseudomonas aeruginosa; test: Antibacterial activity against Pseudomonas aeruginosa ATTC 27853 at 12 ug/ml after 3 to 4 days; conditions: ATCC27853, read-out: IZ
Outline: (§2)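 Agar well diffusion. Plates were seeded with a bacterial suspension, the excess was decanted and plates were dried at 37 °C for 1 h. Wells were punched and compounds in DMSO were added, with DMSO wells as control. Plates were run in triplicate at 37 °C for 3–4 days and zones of inhibition were scored.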

[7] = test system: Staphylococcus aureus; test: Antibacterial activity against Staphylococcus aureus ATTC 25923 after 16 to 18 hrs by serial plate dilution method; outline: as §1
[8] = test system: Staphylococcus aureus; test: Antibacterial activity against Staphylococcus aureus ATTC 25923 at […] ug/ml after 3 to 4 days; conditions: read-out: IZ
[9] = test system: Talaromyces marneffei; test: Antifungal activity against Penicillium marneffei by serial plate dilution method
Outline: (§3)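 Agar of peptone 1 g, D-glucose 4 g and agar 2 g per 100 mL water, pH 5.7, was lawned with a fungal spore suspension in normal saline. The excess was decanted and plates were dried at 37 °C for 1 h. Wells were punched and compounds in DMSO were added, with a DMSO control. Plates were run in triplicate at 37 °C for 3–4 days, and the inhibition zone diameter was measured.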

[10] = test system: Talaromyces marneffei; test: Antifungal activity against Penicillium marneffei at […] ug/ml after 3 to 4 days; conditions: read-out: IZ
[11] = test system: Trichophyton mentagrophytes; test: Antifungal activity against Trichophyton mentagrophytes by serial plate dilution method
[12] = test system: Trichophyton mentagrophytes; test: Antifungal activity against Trichophyton mentagrophytes at […] ug/ml after 3 to 4 days; conditions: read-out: IZ
[13] = test system: Aspergillus flavus; test: Antifungal activity against Aspergillus flavus NCIM 524 by serial plate dilution method; outline: as §3
[14] = test system: Aspergillus flavus; test: Antifungal activity against Aspergillus flavus NCIM 524 at […] ug/ml after 3 to 4 days; conditions: read-out: IZ
[15] = test system: Aspergillus fumigatus; test: Antifungal activity against Aspergillus fumigatus NCIM 902 by serial plate dilution method
[16] = test system: Aspergillus fumigatus; test: Antifungal activity against Aspergillus fumigatus NCIM 902 at […] ug/ml after 3 to 4 days; conditions: read-out: IZ
[17] = test system: Rattus norvegicus; test: Antiinflammatory activity against carrageenan-induced paw oedema in albino rat at 50 mg/kg, po relative to control
Outline: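 Albino rats of 180–250 g were fasted 18 h and placed in groups of six. Samples were suspended in 2% w/v acacia mucilage, and the vehicle group served as control. 30 min after dosing, carrageenan (1 mg mL⁻¹, 0.1 mL) was injected subcutaneously into the right hind paw. Paw volume was measured immediately and at 3 h, and % oedema inhibition was calculated versus vehicle controls.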

[18] = test system: Klebsiella pneumoniae; test: Antibacterial activity against Klebsiella pneumoniae at 12 ug/ml after 3 to 4 days; conditions: read-out: IZ; outline: as §2
[19] = test system: Pseudomonas aeruginosa; test: microbe, parasite or virus in culture; conditions: ATCC27853, read-out: IZ
[20] = test system: Talaromyces marneffei; test: Antifungal activity against Penicillium marneffei at 12 ug/ml after 3 to 4 days; conditions: read-out: IZ; outline: as §3
[21] = test system: Aspergillus fumigatus; test: Antifungal activity against Aspergillus fumigatus NCIM 902 at 12 ug/ml after 3 to 4 days; conditions: read-out: IZ; outline: as §3

Clc1cc(Cl)c(Cl)c(-c2nnc3sc(-c4cccc5ncccc45)nn23)c1
MIC [1]: 6.25 µg/mL (≈ 14.4 µM) | zone of inhibition at 6.25 µg/mL [2]: 16 mm | MIC [3]: 6.25 µg/mL (≈ 14.4 µM) | zone of inhibition at 6.25 µg/mL [4]: 16 mm | MIC [5]: 12 µg/mL (≈ 27.7 µM) | zone of inhibition at 12 µg/mL [6]: 11 mm | MIC [7]: 6.25 µg/mL (≈ 14.4 µM) | zone of inhibition at 6.25 µg/mL [8]: 16 mm | MIC [9]: 6.25 µg/mL (≈ 14.4 µM) | zone of inhibition at 6.25 µg/mL [10]: 16 mm | MIC [11]: 6.25 µg/mL (≈ 14.4 µM) | zone of inhibition at 6.25 µg/mL [12]: 16 mm | MIC [13]: 6.25 µg/mL (≈ 14.4 µM) | zone of inhibition at 6.25 µg/mL [14]: 16 mm | MIC [15]: 6.25 µg/mL (≈ 14.4 µM) | zone of inhibition at 6.25 µg/mL [16]: 16 mm | inhibition in vivo at 50 mg/kg [17]: 9.67%

Clc1cc(Cl)c(Cl)c(-c2nnc3sc(-c4ccccc4)nn23)c1
MIC [1]: 6.25 µg/mL (≈ 16.4 µM) | zone of inhibition at 6.25 µg/mL [2]: 16 mm | MIC [3]: 12 µg/mL (≈ 31.4 µM) | zone of inhibition at 12 µg/mL [18]: 11 mm | MIC [5]: 6.25 µg/mL (≈ 16.4 µM) | zone of inhibition at 6.25 µg/mL [19]: 16 mm | MIC [7]: 6.25 µg/mL (≈ 16.4 µM) | zone of inhibition at 6.25 µg/mL [8]: 16 mm | MIC [9]: 12 µg/mL (≈ 31.4 µM) | zone of inhibition at 12 µg/mL [20]: 11 mm | MIC [11]: 6.25 µg/mL (≈ 16.4 µM) | zone of inhibition at 6.25 µg/mL [12]: 16 mm | MIC [13]: 6.25 µg/mL (≈ 16.4 µM) | zone of inhibition at 6.25 µg/mL [14]: 16 mm | MIC [15]: 12 µg/mL (≈ 31.4 µM) | zone of inhibition at 12 µg/mL [21]: 11 mm | inhibition in vivo at 50 mg/kg [17]: 16.1%

Clc1cc(Cl)c(Cl)c(-c2nnc3sc(-c4ccncc4Br)nn23)c1
MIC [1]: 6.25 µg/mL (≈ 13.5 µM) | zone of inhibition at 6.25 µg/mL [2]: 16 mm | MIC [3]: 6.25 µg/mL (≈ 13.5 µM) | zone of inhibition at 6.25 µg/mL [4]: 16 mm | MIC [5]: 6.25 µg/mL (≈ 13.5 µM) | zone of inhibition at 6.25 µg/mL [19]: 16 mm | MIC [7]: 6.25 µg/mL (≈ 13.5 µM) | zone of inhibition at 6.25 µg/mL [8]: 16 mm | MIC [9]: 6.25 µg/mL (≈ 13.5 µM) | zone of inhibition at 6.25 µg/mL [10]: 16 mm | MIC [11]: 6.25 µg/mL (≈ 13.5 µM) | zone of inhibition at 6.25 µg/mL [12]: 16 mm | MIC [13]: 6.25 µg/mL (≈ 13.5 µM) | zone of inhibition at 6.25 µg/mL [14]: 16 mm | MIC [15]: 6.25 µg/mL (≈ 13.5 µM) | zone of inhibition at 6.25 µg/mL [16]: 16 mm | inhibition in vivo at 50 mg/kg [17]: 19.4%

NC(=O)c1cc(C2=Nn3c(nnc3-c3cc(Cl)cc(Cl)c3Cl)SC2)ccc1O
MIC [1]: 6.25 µg/mL (≈ 13.7 µM) | zone of inhibition at 6.25 µg/mL [2]: 16 mm | MIC [3]: 6.25 µg/mL (≈ 13.7 µM) | zone of inhibition at 6.25 µg/mL [4]: 16 mm | MIC [5]: 6.25 µg/mL (≈ 13.7 µM) | zone of inhibition at 6.25 µg/mL [19]: 16 mm | MIC [7]: 6.25 µg/mL (≈ 13.7 µM) | zone of inhibition at 6.25 µg/mL [8]: 16 mm | MIC [9]: 6.25 µg/mL (≈ 13.7 µM) | zone of inhibition at 6.25 µg/mL [10]: 16 mm | MIC [11]: 6.25 µg/mL (≈ 13.7 µM) | zone of inhibition at 6.25 µg/mL [12]: 16 mm | MIC [13]: 6.25 µg/mL (≈ 13.7 µM) | zone of inhibition at 6.25 µg/mL [14]: 16 mm | MIC [15]: 6.25 µg/mL (≈ 13.7 µM) | zone of inhibition at 6.25 µg/mL [16]: 16 mm

CSc1ccc(C2=Nn3c(nnc3-c3cc(Cl)cc(Cl)c3Cl)SC2)cc1
MIC [1]: 6.25 µg/mL (≈ 14.1 µM) | zone of inhibition at 6.25 µg/mL [2]: 16 mm | MIC [3]: 6.25 µg/mL (≈ 14.1 µM) | zone of inhibition at 6.25 µg/mL [4]: 16 mm | MIC [5]: 6.25 µg/mL (≈ 14.1 µM) | zone of inhibition at 6.25 µg/mL [19]: 16 mm | MIC [7]: 6.25 µg/mL (≈ 14.1 µM) | zone of inhibition at 6.25 µg/mL [8]: 16 mm | MIC [9]: 6.25 µg/mL (≈ 14.1 µM) | zone of inhibition at 6.25 µg/mL [10]: 16 mm | MIC [11]: 6.25 µg/mL (≈ 14.1 µM) | zone of inhibition at 6.25 µg/mL [12]: 16 mm | MIC [13]: 6.25 µg/mL (≈ 14.1 µM) | zone of inhibition at 6.25 µg/mL [14]: 16 mm | MIC [15]: 6.25 µg/mL (≈ 14.1 µM) | zone of inhibition at 6.25 µg/mL [16]: 16 mm | inhibition in vivo at 50 mg/kg [17]: 9.67%

COc1ccc(C2=Nn3c(nnc3-c3cc(Cl)cc(Cl)c3Cl)SC2)cc1
MIC [1]: 6.25 µg/mL (≈ 14.7 µM) | zone of inhibition at 6.25 µg/mL [2]: 16 mm | MIC [3]: 6.25 µg/mL (≈ 14.7 µM) | zone of inhibition at 6.25 µg/mL [4]: 16 mm | MIC [5]: 6.25 µg/mL (≈ 14.7 µM) | zone of inhibition at 6.25 µg/mL [19]: 16 mm | MIC [7]: 6.25 µg/mL (≈ 14.7 µM) | zone of inhibition at 6.25 µg/mL [8]: 16 mm | MIC [9]: 6.25 µg/mL (≈ 14.7 µM) | zone of inhibition at 6.25 µg/mL [10]: 16 mm | MIC [11]: 6.25 µg/mL (≈ 14.7 µM) | zone of inhibition at 6.25 µg/mL [12]: 16 mm | MIC [13]: 6.25 µg/mL (≈ 14.7 µM) | zone of inhibition at 6.25 µg/mL [14]: 16 mm | MIC [15]: 6.25 µg/mL (≈ 14.7 µM) | zone of inhibition at 6.25 µg/mL [16]: 16 mm | inhibition in vivo at 50 mg/kg [17]: 19.4%
